Screening data as filed in PubChem.
Sampled rows, rich in hits. Any-hit rate of the full collection: about 1.9%.
UCH37 DUB inh – inhibitors of human UCH37 deubiquitinase, primary screen, biochemical, Ub-AMC cleavage, fluorescence | Ubiquitin carboxyl-terminal hydrolase isozyme L5 (Homo sapiens), Q9Y5K5 | purified proteasome/UCH37 | inhibition, % (no concentration beside the values) | hit rate 0.33% among 330,000 | AID 588478, 2011;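 active = mean inhibition over replicate wells above about 20%, limit read from the data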
Target sequence (Q9Y5K5 whole entry, looked up): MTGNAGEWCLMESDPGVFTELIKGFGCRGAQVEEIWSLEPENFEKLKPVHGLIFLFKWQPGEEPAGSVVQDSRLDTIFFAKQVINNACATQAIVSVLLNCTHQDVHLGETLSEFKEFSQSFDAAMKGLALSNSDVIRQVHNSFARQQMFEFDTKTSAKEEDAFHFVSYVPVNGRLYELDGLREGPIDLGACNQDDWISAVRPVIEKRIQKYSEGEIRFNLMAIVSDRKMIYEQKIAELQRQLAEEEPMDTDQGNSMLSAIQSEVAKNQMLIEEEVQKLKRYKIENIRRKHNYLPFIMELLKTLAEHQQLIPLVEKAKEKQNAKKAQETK
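Material: Human UCH37 enzyme supplied as purified proteasome complex | Schedule: 30 min preincubation with enzyme, 25 min cleavage at room temperature | Detection: AMC fluorescence 355/460 nm | Measure: % inhibition of Ub-AMC cleavage fluorescence | Controls: Wells without proteasome as full block, compound-free enzyme plus substrate as uninhibited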
bovine MsrA act – bovine MsrA enzyme activators, primary screen, biochemical, absorbance, HTS; Methionine sulfoxide reductase A (Bos taurus); purified bovine MsrA, absorbance read-out; activation, % at 10.6 µM; hit rate 0.3% among 360,000; in the data active = activation above about 7.5%
aDG glyco act – activators of alpha-DG glycosylation, primary screen, uHTS, Pro5-aDG cells, AlphaScreen; activation, % at 10 µM; alpha-DG glycosylation AlphaScreen (IIH6); 0% Pro5, 100% B10-LARGE cell signal; hit rate 0.22% among 360,000;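 active = activation of at least 8% versus controls, or a plate z-score of at least 8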;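 note: Pro5 are CHO cells carrying HIG-tagged alpha-DG that lacks glycosylation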
Glyco luc inh – increase of ERlucT glycosylation luciferase signal, primary screen, N-linked glycosylation inhibitor project, D54 ERlucT cells, luminescence, set 2. D54 ERlucT glycosylation luciferase reporter, 24 h; percent of 100 nM tunicamycin response. reporter increase, % at 12.5 µM. hit rate 0.23% among 360,000;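 active = mean luciferase reporter signal, scaled so untreated is 0 and the glycosylation-blocking control 100, at or above a set limit in every replicate; inconclusive = mean reaches the limit but not every replicate does; inactive = mean below the limit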;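 note: luciferase carries N-glycosylation sites so blocking glycosylation raises the light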
MsrA inhibitor – bovine MsrA enzyme inhibitors, primary screen, biochemical, absorbance, HTS. purified bovine MsrA, absorbance read-out. AID 651718, 2012. Methionine sulfoxide reductase A (Bos taurus). hit rate 0.75% among 360,000. inhibition, % at 15.5 µM
Vif imaging – HIV Vif self-association inhibitors, primary screen, imaging, HEK293T, single point. HEK293T cells, Vif self-association by quenched fluorescence, 24 h. inhibition, % at 7.49 µM. hit rate 0.35% among 340,000. AID 602346, 2012; in the data active = inhibition above about 50%, passing the limit was not always enough; inconclusive = no clear call, values can overlap the other calls; inactive = below about 31%
MsrA conf – bovine MsrA inhibitors, retest, confirmation, biochemical, absorbance, HTS; shares compounds with MsrA inhibitor; purified bovine MsrA, absorbance read-out; inhibition, % at 15.5 µM; hit rate 41% among 2,300; AID 651822, 2012;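 note: coupled to thioredoxin reductase with NADPH and selenocystamine and DMSO as substrate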
A number is an active result; i = inactive; ? = inconclusive; nt = no result shown. Cut-off read from the data, not from the text of the source, unless noted: active = inhibition above about 4.5%; inactive = the rest.

SMILES	UCH37 DUB inh	bovine MsrA act	aDG glyco act	Glyco luc inh	MsrA inhibitor	Vif imaging	MsrA conf
O=C(O)c1ccc(Nc2nc(-c3ccccc3)nc3ccccc23)cc1	i	i	i	i	6.0	i	i
CC(=NNC(=O)C1(C)CC1(Br)Br)c1ccc(NC(=O)c2ccc(C)o2)cc1 (configuration not stated)	i	nt	nt	nt	nt	nt	nt
COc1ccc(NC(=O)/C(=C/c2ccc3c(c2)OCO3)NC(C)=O)cc1	i	i	i	i	5.0	i	i
COC(=O)/C(=C1/Oc2cc3c(cc2S1)OCO3)C(F)(F)F	i	i	i	i	6.6	i	7.0
Oc1cccc(/C=N/Nc2ncnc3c2ncn3Cc2ccccc2)c1	nt	i	i	i	4.8	i	5.2
O=[N+]([O-])c1ccc(C=NNC(=S)Nc2ccccc2C(F)(F)F)o1	i	nt	nt	nt	nt	nt	nt
Oc1ccc(C=NNc2ccccn2)c(O)c1	nt	i	i	i	5.1	i	i
CCN(CC)c1ccc(/C=N/NC(=O)Cc2nnc(NC(=O)Nc3ccccc3)s2)cc1	nt	i	i	i	5.5	i	i
COc1cc(/C=N/N=C2/SCC(=O)N2c2ccc(O)cc2)ccc1O	nt	i	i	i	5.6	i	4.6
CCn1c(/C=C/Nc2ccccc2)[n+](CC)c2cc(Cl)c(Cl)cc21	i	i	i	i	i	i	nt
Cc1onc(-c2ccccc2)c1C(=O)Nc1nnc(-c2ccncc2)s1	i	i	i	i	5.0	i	4.9
CCc1cn(C2CC(O)C(CO)O2)c(=O)[nH]c1=O (configuration not stated)	i	i	i	i	i	i	nt
CC(=NNc1ccc(F)cc1F)c1ccccc1O	i	nt	nt	nt	nt	nt	nt
CC(C)CNC(=O)c1coc(=O)c(Br)c1	i	i	i	i	5.7	i	6.1
CN(C)CCNC(=O)c1coc(=O)c(Br)c1	i	i	i	i	i	i	nt
CCOc1ccc(-c2nnc(-c3ccncc3)o2)cc1OCC	i	i	i	i	4.9	i	i
Cc1c(C(=O)O)cccc1-n1c(C)cc(/C=C(/C#N)C(=O)NCc2ccccc2)c1C	i	i	i	i	i	i	nt
COC(=O)/C(=C1/Oc2ccc(C)cc2S1)C(F)(F)F	i	i	i	i	9.6	i	10.7
Cc1ccc(C=NNC(=O)CNC(=O)COc2ccccc2)cc1	i	nt	nt	nt	nt	nt	nt
CC(C)/C=N/Nc1nc2c(c(=O)n(C)c(=O)n2C)n1C	nt	i	i	i	i	i	nt
CC(=O)NC1=C(Nc2ccc(N(C)C)cc2)C(=O)c2ccccc2C1=O	nt	i	i	i	i	i	nt
CC(C)C[C@H]1CN([C@@H](Cc2ccccc2)CN2CCC[C@@H]2CN2C(=O)C(=O)NC[C@@H]2Cc2ccc(O)cc2)C(=O)C(=O)N1CC1CCCCC1	nt	i	i	i	4.8	i	i
COc1ccc(NC(=O)/C(=C\c2ccc(OC)c(OC)c2)NC(=O)c2ccco2)cc1	i	i	i	i	5.0	i	4.8
Cc1cc(/C=C(/C#N)C(=O)O)c(C)n1-c1cccc2ccccc12	i	i	i	i	5.7	i	4.9
COc1cc(C=NNC(=O)c2cc(-c3cccn3C)n[nH]2)cc(OC)c1OC	i	nt	nt	nt	nt	nt	nt
SMILES	UCH37 DUB inh	bovine MsrA act	aDG glyco act	Glyco luc inh	MsrA inhibitor	Vif imaging	MsrA conf
O=C(O)CC1S/C(=N/N=C/c2ccc([N+](=O)[O-])cc2)N(c2ccc(O)cc2)C1=O (configuration not stated)	nt	i	i	i	6.8	i	i
Cc1cccc(C(=O)NN=Cc2ccc3c(c2)OCO3)n1	i	nt	nt	nt	nt	nt	nt
CCOC(=O)CSC1=C(C#N)C(=O)NC(c2ccc(OC)cc2)S1 (configuration not stated)	i	i	i	i	6.6	i	6.3
Cc1ccc(N2CCN(N=Cc3ccccc3)CC2)cc1	i	nt	nt	nt	nt	nt	nt
Oc1ccc(/C=N/Nc2ncc(Br)cn2)c(O)c1	nt	i	i	i	6.0	i	5.2
COc1cc(C=Nn2c(C)n[nH]c2=S)ccc1OCc1ccc(F)cc1	i	nt	nt	nt	nt	nt	nt
O=C(O)CCC(=O)N1c2ccccc2NC2=C(C(=O)CC(c3ccc(F)cc3)C2)C1c1ccc([N+](=O)[O-])o1 (configuration not stated)	i	i	i	i	7.0	i	4.6
CC[n+]1c(/C=C2/C=C(C)CC(C)C2)sc2ccccc21 (configuration not stated)	i	i	i	i	i	i	nt
CCCOc1ccc(CCC(=O)NN=Cc2ccco2)cc1	i	nt	nt	nt	nt	nt	nt
N#CCCSc1nc(N2CCOCC2)c2c(c1C#N)CCCC2	i	i	i	i	18	i	15
Cc1ccc(Nc2nnc(SCn3nnc4ccccc4c3=O)s2)cc1	i	i	i	i	i	i	nt
O=C(NCCc1ccccc1)c1coc(=O)c(Br)c1	i	i	i	i	5.6	i	6.5
NC(=O)CN1C(=O)C(O)(CC(=O)/C=C\c2ccc3c(c2)OCO3)c2ccccc21 (configuration not stated)	i	i	i	i	4.8	i	i
CC(O)CNc1cc(N)c([N+](=O)[O-])cc1[N+](=O)[O-] (configuration not stated)	i	i	i	i	5.2	i	6.2
COC(=O)C(CCSC)NC(=O)c1cc2c(n(-c3ccc(C)cc3)c1=O)CCCC2=O (configuration not stated)	i	i	i	i	5.5	i	i
O=C1NC(=S)N/C1=C\c1ccccc1OCc1ccc(C(=O)O)cc1	i	i	i	i	6.4	i	i
NC(=S)NN=Cc1ccc(-c2cc(Cl)c(Cl)cc2Cl)o1	i	nt	nt	nt	nt	nt	nt
Fc1ccc(NCc2nnc3n2CCCCC3)cc1	i	i	i	i	i	i	nt
COc1ccc(S(=O)(=O)NCc2ccc(C(=O)N3CCN(Cc4ccccc4)CC3)cc2)cc1	i	i	i	i	i	i	nt
O=c1[nH]ncc(N/N=C\c2ccc(O)cc2O)c1Cl	nt	i	i	i	6.5	i	6.2
COc1ccc2c(c1)c(C(=O)N/N=C/c1ccc(O)c(O)c1)c(C)n2C	nt	i	i	i	5.5	i	i
CC1(C)CC(=O)c2sc(NS(=O)(=O)c3ccc([N+](=O)[O-])cc3)nc2C1	i	i	i	i	6.3	i	i
Cc1ccc(C=NNc2nc3c([nH]2)c(=O)n(C)c(=O)n3C)cc1	i	i	i	i	i	i	nt
O=C(NN=Cc1ccccn1)c1cccs1	i	nt	nt	nt	nt	nt	nt
Cc1nn(-c2ccccc2)c(C)c1C=NNC(=O)CSc1nnc(SCc2cccc3ccccc23)s1	i	nt	nt	nt	nt	nt	nt
CCc1cccc(C)c1NC(=O)c1cc(=O)[nH]c2ccc(S(=O)(=O)N3CCOCC3)cc12	i	i	i	i	17	i	28
Cc1[nH]c2ccccc2c1/C=N/NC(=O)c1cc(-c2cccs2)[nH]n1	nt	i	i	i	4.7	i	i
